# Source: ChEMBL document CHEMBL4130441, “Mortiamides A-D, Cyclic Heptapeptides from a Novel Mortierella sp. Obtained from Frobisher Bay” (J Nat Prod, 2017)
# Activity calls are given as the source filed them. The calls are words filed in the database; no cut-off is given here. Where a SMILES comes first, the peptide text is derived from it.
# Key:
# BJ = test: Cytotoxicity against human BJ cells assessed as decrease in cell viability at 128 ug/ml after 24 hrs by Alamar blue assay; format: cell-based
# In short: (§1)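 Cells treated in 96-well culture plates in triplicate at 128 μg/mL. Viability measured 24 h after treatment with the redox dye Alamar Blue. Fluorescence read at 560/12 nm excitation and 590 nm emission, at time zero and 4 h after dye addition.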
# Staphylococcus warneri = test: Antimicrobial activity against Staphylococcus warneri ATCC 17917 at 128 ug/ml after 22 hrs by micro broth dilution assay; format: functional, organism-based
# In short: (§2)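 CLSI-standard 96-well broth microdilution, run in triplicate. Test concentration 128 μg/mL. Optical density read at time zero and at the final time point; growth inhibition calculated from the change after 22 h incubation.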
# Keratinocyte = test: Cytotoxicity against human epidermal keratinocytes assessed as decrease in cell viability at 128 ug/ml after 24 hrs by Alamar blue assay; in short: as §1
# Candida albicans = test: Antimicrobial activity against Candida albicans ATCC 14035 at 128 ug/ml after 22 hrs by micro broth dilution assay; format: functional, organism-based; in short: as §2
# Staphylococcus aureus = test: Antimicrobial activity against methicillin-resistant Staphylococcus aureus ATCC 33591 at 128 ug/ml after 22 hrs by micro broth dilution assay; format: functional, organism-based
# In short: (§3)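 CLSI 96-well microbroth dilution, triplicate; tested at 128 μg/mL; strains MRSA ATCC 33591 and VRE E. faecium EF379; optical density read at time zero and after 22 h incubation to give growth inhibition.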
# Enterococcus faecium = test: Antimicrobial activity against vancomycin-resistant Enterococcus faecium EF379 at 128 ug/ml after 22 hrs by micro broth dilution assay; format: functional, organism-based; in short: as §3
# MCF7 = test: Cytotoxicity against human MCF7 cells assessed as decrease in cell viability at 128 ug/ml after 24 hrs by Alamar blue assay; format: functional, cell-based; in short: as §1
# Homo sapiens = species: Homo sapiens; test: Cytotoxicity against human HTB-26 cells assessed as decrease in cell viability at 128 ug/ml after 24 hrs by Alamar blue assay; format: functional, cell-based; in short: as §1
# Pseudomonas aeruginosa = test: Antimicrobial activity against Pseudomonas aeruginosa ATCC 14210 at 128 ug/ml after 22 hrs by micro broth dilution assay; format: functional, organism-based; in short: as §2
Compound,Activity (BJ),Activity (Staphylococcus warneri),Activity (Keratinocyte),Activity (Candida albicans),Activity (Staphylococcus aureus),Activity (Enterococcus faecium),Activity (MCF7),Activity (Homo sapiens),Activity (Pseudomonas aeruginosa)
"CC(C)[C@H]1NC(=O)[C@H](Cc2ccccc2)NC(=O)[C@@H](C(C)C)NC(=O)[C@@H](C(C)C)NC(=O)[C@@H](C(C)C)NC(=O)[C@H](Cc2ccccc2)NC(=O)[C@@H](Cc2ccccc2)NC1=O (HELM PEPTIDE1{F.[dV].[dF].F.[dV].[dV].[dV]}$PEPTIDE1,PEPTIDE1,1:R1-7:R2$$$V2.0)",Non-Toxic,inactive,Non-Toxic,inactive,inactive,inactive,inactive,inactive,inactive
"CC(C)C[C@@H]1NC(=O)[C@@H](C(C)C)NC(=O)[C@@H](C(C)C)NC(=O)[C@@H](C(C)C)NC(=O)[C@H](Cc2ccccc2)NC(=O)[C@@H](Cc2ccccc2)NC(=O)[C@@H](C(C)C)NC1=O (HELM PEPTIDE1{F.[dV].[dV].[dV].L.[dV].[dF]}$PEPTIDE1,PEPTIDE1,1:R1-7:R2$$$V2.0)",Non-Toxic,inactive,Non-Toxic,inactive,inactive,inactive,inactive,inactive,inactive
"CC[C@@H](C)[C@H]1NC(=O)[C@@H](C)NC(=O)[C@H](Cc2ccccc2)NC(=O)[C@@H](CC(C)C)NC(=O)[C@@H](C(C)C)NC(=O)[C@H](Cc2ccccc2)NC(=O)[C@@H]([C@H](C)CC)NC1=O (HELM PEPTIDE1{F.[dA].[dI].[dI].F.[dV].[dL]}$PEPTIDE1,PEPTIDE1,1:R1-7:R2$$$V2.0)",Non-Toxic,inactive,Non-Toxic,inactive,inactive,inactive,inactive,inactive,inactive
CC[C@@H](C)[C@H]1NC(=O)[C@H](Cc2ccccc2)NC(=O)[C@@H]([C@H](C)CC)NC(=O)[C@@H](C(C)C)NC(=O)[C@@H]([C@H](C)CC)NC(=O)[C@H]([C@@H](C)CC)NC(=O)[C@@H](C)NC1=O,Non-Toxic,inactive,Non-Toxic,inactive,inactive,inactive,inactive,inactive,inactive
